From ChEMBL document CHEMBL1165914, “Characterization of 4-methyl-2-oxo-1,2-dihydroquinolin-6-yl acetate as an effective antiplatelet agent” (2010)
The source made the active and inactive calls. No cut-off for these calls is given here.

Tests used:
Homo sapiens [1] = organism: Homo sapiens; experiment: Inhibition of human platelet CRTAase assessed as inhibition of acetylation of glutathione S-transferase; set-up: concentration or dose not given beside the values; conditions: concentration not given here
Summary of the method: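 Platelet lysate as enzyme source. Acetoxy substrate preincubated with CRTAase and GST in potassium phosphate buffer pH 6.5, 37 °C, 10 min; GSH and CDNB then added and absorbance read at 340 nm. Activity unit is % inhibition of GST activity; mean of five observations.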

Homo sapiens [2] = organism: Homo sapiens; experiment: Activation of human platelet NOS assessed as increase in nitric oxide level by flow cytometry
Summary of the method: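 Platelets incubated with compounds, then intracellular NO measured by flow cytometry following the Imrich and Kobzik method.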

Platelet [3] = experiment: Antiplatelet activity in human platelet rich plasma assessed as inhibition of ADP-induced platelet aggregation measured for 6 mins by aggregometry; format: functional
Platelet [4] = experiment: Antiplatelet activity in human platelet rich plasma assessed as inhibition of arachidonic acid-induced platelet aggregation measured for 6 mins by aggregometry; format: functional
Rattus norvegicus [5] = experiment: Inhibition of COX1 in po dosed Sprague-Dawley rat after 24 hrs by ELISA relative to control; format: functional
Rattus norvegicus [6] = experiment: Ex vivo antiplatelet activity in Sprague-Dawley rat platelets assessed as inhibition of ADP-induced platelet aggregation at 133 umole/kg, po after 24 hrs by aggregometry; format: functional, organism-based
Summary of the method: (§1)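 Rats dosed orally and killed 24 h later. Blood taken by cardiac puncture and centrifuged as for PRP/PPP preparation (180g 10 min; 2500g 10 min). ADP- or AA-induced aggregation then measured by light-transmittance aggregometry.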

Rattus norvegicus [7] = experiment: Ex vivo antiplatelet activity in Sprague-Dawley rat platelets assessed as inhibition of arachidonic acid-induced platelet aggregation at 133 umole/kg, po after 24 hrs by aggregometry; format: functional, organism-based; summary of the method: as §1
Rattus norvegicus [8] = experiment: Inhibition of COX1 in po dosed Sprague-Dawley rat after 24 hrs by ELISA; format: functional, organism-based

inhibition (Homo sapiens [1]) [%] | SMILES | inhibition (Platelet [3]) | also measured
11.5 | CCc1c(C)c2cccc(OC(C)=O)c2[nH]c1=O | – | –
0 | CCCCCCc1c(C)c2cccc(OC(C)=O)c2[nH]c1=O | – | –
26 | CCc1c(C)c2cc(OC(C)=O)ccc2[nH]c1=O | – | –
13 | CCc1c(C)c2ccc(OC(C)=O)cc2[nH]c1=O | – | –
12 | CC(=O)Oc1cccc2c(C)cc(=O)[nH]c12 | Active | Activity (Homo sapiens [2]): Active

Further lines, the compound ahead of its results:

SMILES | inhibition (Homo sapiens [1]) [%] | inhibition (Platelet [3]) | also measured
CC(=O)Oc1cc(=O)[nH]c2ccccc12 | 0 | – | –
CC(=O)Oc1ccc2c(C)cc(=O)[nH]c2c1 | 13.2 | Active | Activity (Homo sapiens [2]): Active
CCCCCCc1c(C)c2ccc(OC(C)=O)cc2[nH]c1=O | 2 | – | –
CCOC(=O)Cn1c(=O)cc(C)c2ccc(OC(C)=O)cc21 | 10 | Active | –
CCOC(=O)COc1cc(C)c2ccc(OC(C)=O)cc2n1 | 13.2 | inactive | –
CCOC(=O)COc1cc(C)c2cc(OC(C)=O)ccc2n1 | 28.6 | inactive | –
CC(=O)Oc1ccc2[nH]c(=O)cc(C)c2c1 | 31 | Active | Activity (Homo sapiens [2]): Active; inhibition (Platelet [4]): Active; fold change (FC) (Rattus norvegicus [5]): 3.5; inhibition (Rattus norvegicus [6]): Active; inhibition (Rattus norvegicus [7]): Active
Cc1cc(=O)[nH]c2ccc(O)cc12 | 0 | – | inhibition (Rattus norvegicus [6]): inactive; inhibition (Rattus norvegicus [8]): inactive; inhibition (Rattus norvegicus [7]): inactive
CC(=O)Oc1ccccc1C(=O)O | – | – | inhibition (Rattus norvegicus [6]): Active; inhibition (Rattus norvegicus [8]): Active; inhibition (Rattus norvegicus [7]): Active
CCCCCCc1c(C)c2cc(OC(C)=O)ccc2[nH]c1=O | 7 | – | –
CCOC(=O)Cn1c(=O)cc(C)c2cc(OC(C)=O)ccc21 | 23 | Active | –
